{"source": "paper PMC12783166", "about": "(Clinical Pharmacokinetics, 2025)", "experiment": "Individual predicted steady-state exposures", "assay_type": "in vivo, human", "in_short": "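Steady-state AUC24, Ctrough, Cmax and Cavg were derived from each individual's Bayesian post hoc estimates from the final three-compartment population PK model, with sequential zero-/first-order lagged absorption. Values are summarised per […] as mean (SD) and median (5th–95th percentile).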"}
{"smiles": "C[C@@H]1[C@H](c2c(F)ccc(F)c2F)C[C@H](NC(=O)c2cnc3c(c2)C[C@@]2(C3)C(=O)Nc3ncccc32)C(=O)N1CC(F)(F)F", "note": "[atogepant, Atogepant]", "values": [{"measurement": "Cavg, Mean (SD)", "setting": "ADVANCE EM, 10 mg QD", "result": "21.9 (14) ng/mL"}, {"measurement": "Cavg, Median (5th to 95th percentile)", "setting": "ADVANCE EM, 10 mg QD", "result": "19.3 (5.35–163) ng/mL"}, {"measurement": "Ctrough, Mean (SD)", "setting": "ADVANCE EM, 10 mg QD", "result": "3.24 (3.1) ng/mL"}, {"measurement": "Ctrough, Median (5th to 95th percentile)", "setting": "ADVANCE EM, 10 mg QD", "result": "2.62 (0.576–35.2) ng/mL"}, {"measurement": "Time above ½EC90 (4.2 ng/mL or 7 nM), Mean (SD)", "setting": "ADVANCE EM, 10 mg QD", "result": "18.1 (3.8) hr"}, {"measurement": "Time above ½EC90 (4.2 ng/mL or 7 nM), Median (5th to 95th percentile)", "setting": "ADVANCE EM, 10 mg QD", "result": "18.0 (8.00–24.0) hr"}, {"measurement": "Cavg, Mean (SD)", "setting": "ADVANCE EM, 30 mg QD", "result": "76.1 (54) ng/mL"}, {"measurement": "Cavg, Median (5th to 95th percentile)", "setting": "ADVANCE EM, 30 mg QD", "result": "65.1 (19.0–466) ng/mL"}, {"measurement": "Ctrough, Mean (SD)", "setting": "ADVANCE EM, 30 mg QD", "result": "12.0 (16) ng/mL"}, {"measurement": "Ctrough, Median (5th to 95th percentile)", "setting": "ADVANCE EM, 30 mg QD", "result": "8.85 (2.02–202) ng/mL"}, {"measurement": "Time above ½EC90 (4.2 ng/mL or 7 nM), Mean (SD)", "setting": "ADVANCE EM, 30 mg QD", "result": "23.7 (1.2) hr"}, {"measurement": "Time above ½EC90 (4.2 ng/mL or 7 nM), Median (5th to 95th percentile)", "setting": "ADVANCE EM, 30 mg QD", "result": "24.0 (16.0–24.0) hr"}, {"measurement": "Cavg, Mean (SD)", "setting": "ADVANCE EM, 60 mg QD", "result": "156 (94) ng/mL"}, {"measurement": "Cavg, Median (5th to 95th percentile)", "setting": "ADVANCE EM, 60 mg QD", "result": "134 (33.9–874) ng/mL"}, {"measurement": "Ctrough, Mean (SD)", "setting": "ADVANCE EM, 60 mg QD", "result": "23.8 (30) ng/mL"}, {"measurement": "Ctrough, Median (5th to 95th percentile)", "setting": "ADVANCE EM, 60 mg QD", "result": "18.4 (3.63–373) ng/mL"}, {"measurement": "Time above ½EC90 (4.2 ng/mL or 7 nM), Mean (SD)", "setting": "ADVANCE EM, 60 mg QD", "result": "24.0 (0.22) hr"}, {"measurement": "Time above ½EC90 (4.2 ng/mL or 7 nM), Median (5th to 95th percentile)", "setting": "ADVANCE EM, 60 mg QD", "result": "24.0 (21.5–24.0) hr"}, {"measurement": "Cavg, Mean (SD)", "setting": "CGP-MD-01 EM, 10 mg QD", "result": "19.2 (6.7) ng/mL"}, {"measurement": "Cavg, Median (5th to 95th percentile)", "setting": "CGP-MD-01 EM, 10 mg QD", "result": "19.3 (7.01–52.2) ng/mL"}, {"measurement": "Ctrough, Mean (SD)", "setting": "CGP-MD-01 EM, 10 mg QD", "result": "2.80 (1.4) ng/mL"}, {"measurement": "Ctrough, Median (5th to 95th percentile)", "setting": "CGP-MD-01 EM, 10 mg QD", "result": "2.58 (0.738–9.95) ng/mL"}, {"measurement": "Time above ½EC90 (4.2 ng/mL or 7 nM), Mean (SD)", "setting": "CGP-MD-01 EM, 10 mg QD", "result": "17.8 (3.5) hr"}, {"measurement": "Time above ½EC90 (4.2 ng/mL or 7 nM), Median (5th to 95th percentile)", "setting": "CGP-MD-01 EM, 10 mg QD", "result": "18.0 (9.00–24.0) hr"}, {"measurement": "Cavg, Mean (SD)", "setting": "CGP-MD-01 EM, 30 mg BID", "result": "162 (85) ng/mL"}, {"measurement": "Cavg, Median (5th to 95th percentile)", "setting": "CGP-MD-01 EM, 30 mg BID", "result": "132 (50.6–476) ng/mL"}, {"measurement": "Ctrough, Mean (SD)", "setting": "CGP-MD-01 EM, 30 mg BID", "result": "60.7 (44) ng/mL"}, {"measurement": "Ctrough, Median (5th to 95th percentile)", "setting": "CGP-MD-01 EM, 30 mg BID", "result": "44.5 (13.3–277) ng/mL"}, {"measurement": "Time above ½EC90 (4.2 ng/mL or 7 nM), Mean (SD)", "setting": "CGP-MD-01 EM, 30 mg BID", "result": "12.0 (0.0) hr"}, {"measurement": "Time above ½EC90 (4.2 ng/mL or 7 nM), Median (5th to 95th percentile)", "setting": "CGP-MD-01 EM, 30 mg BID", "result": "12.0 (12.0–12.0) hr"}, {"measurement": "Cavg, Mean (SD)", "setting": "CGP-MD-01 EM, 30 mg QD", "result": "71.3 (36) ng/mL"}, {"measurement": "Cavg, Median (5th to 95th percentile)", "setting": "CGP-MD-01 EM, 30 mg QD", "result": "66.2 (30.6–310) ng/mL"}, {"measurement": "Ctrough, Mean (SD)", "setting": "CGP-MD-01 EM, 30 mg QD", "result": "11.2 (16) ng/mL"}, {"measurement": "Ctrough, Median (5th to 95th percentile)", "setting": "CGP-MD-01 EM, 30 mg QD", "result": "8.97 (3.68–203) ng/mL"}, {"measurement": "Time above ½EC90 (4.2 ng/mL or 7 nM), Mean (SD)", "setting": "CGP-MD-01 EM, 30 mg QD", "result": "24.0 (0.19) hr"}, {"measurement": "Time above ½EC90 (4.2 ng/mL or 7 nM), Median (5th to 95th percentile)", "setting": "CGP-MD-01 EM, 30 mg QD", "result": "24.0 (21.5–24.0) hr"}, {"measurement": "Cavg, Mean (SD)", "setting": "CGP-MD-01 EM, 60 mg BID", "result": "331 (200) ng/mL"}, {"measurement": "Ctrough, Mean (SD)", "setting": "CGP-MD-01 EM, 60 mg BID", "result": "133 (140) ng/mL"}, {"measurement": "Ctrough, Median (5th to 95th percentile)", "setting": "CGP-MD-01 EM, 60 mg BID", "result": "101 (26.1–972) ng/mL"}, {"measurement": "Time above ½EC90 (4.2 ng/mL or 7 nM), Mean (SD)", "setting": "CGP-MD-01 EM, 60 mg BID", "result": "12.0 (0.0) hr"}, {"measurement": "Time above ½EC90 (4.2 ng/mL or 7 nM), Median (5th to 95th percentile)", "setting": "CGP-MD-01 EM, 60 mg BID", "result": "12.0 (12.0–12.0) hr"}, {"measurement": "Cavg, Mean (SD)", "setting": "CGP-MD-01 EM, 60 mg QD", "result": "152 (93) ng/mL"}, {"measurement": "Cavg, Median (5th to 95th percentile)", "setting": "CGP-MD-01 EM, 60 mg QD", "result": "144 (39.5–992) ng/mL"}, {"measurement": "Ctrough, Mean (SD)", "setting": "CGP-MD-01 EM, 60 mg QD", "result": "23.6 (30) ng/mL"}, {"measurement": "Ctrough, Median (5th to 95th percentile)", "setting": "CGP-MD-01 EM, 60 mg QD", "result": "19.5 (5.07–335) ng/mL"}, {"measurement": "Time above ½EC90 (4.2 ng/mL or 7 nM), Mean (SD)", "setting": "CGP-MD-01 EM, 60 mg QD", "result": "24.0 (0.0) hr"}, {"measurement": "Time above ½EC90 (4.2 ng/mL or 7 nM), Median (5th to 95th percentile)", "setting": "CGP-MD-01 EM, 60 mg QD", "result": "24.0 (24.0–24.0) hr"}, {"measurement": "Cavg, Mean (SD)", "setting": "ELEVATE EM, 60 mg QD", "result": "147 (75) ng/mL"}, {"measurement": "Cavg, Median (5th to 95th percentile)", "setting": "ELEVATE EM, 60 mg QD", "result": "138 (12.5–474) ng/mL"}, {"measurement": "Ctrough, Mean (SD)", "setting": "ELEVATE EM, 60 mg QD", "result": "15.4 (13) ng/mL"}, {"measurement": "Ctrough, Median (5th to 95th percentile)", "setting": "ELEVATE EM, 60 mg QD", "result": "13.4 (2.70–98.1) ng/mL"}, {"measurement": "Time above ½EC90 (4.2 ng/mL or 7 nM), Mean (SD)", "setting": "ELEVATE EM, 60 mg QD", "result": "23.9 (0.79) hr"}, {"measurement": "Time above ½EC90 (4.2 ng/mL or 7 nM), Median (5th to 95th percentile)", "setting": "ELEVATE EM, 60 mg QD", "result": "24.0 (17.5–24.0) hr"}, {"measurement": "Cavg, Mean (SD)", "setting": "PROGRESS CM, 30 mg BID", "result": "157 (87) ng/mL"}, {"measurement": "Cavg, Median (5th to 95th percentile)", "setting": "PROGRESS CM, 30 mg BID", "result": "135 (33.1–571) ng/mL"}, {"measurement": "Ctrough, Mean (SD)", "setting": "PROGRESS CM, 30 mg BID", "result": "56.1 (43) ng/mL"}, {"measurement": "Ctrough, Median (5th to 95th percentile)", "setting": "PROGRESS CM, 30 mg BID", "result": "42.4 (8.87–269) ng/mL"}, {"measurement": "Time above ½EC90 (4.2 ng/mL or 7 nM), Mean (SD)", "setting": "PROGRESS CM, 30 mg BID", "result": "24.0 (0.0) hr"}, {"measurement": "Time above ½EC90 (4.2 ng/mL or 7 nM), Median (5th to 95th percentile)", "setting": "PROGRESS CM, 30 mg BID", "result": "24.0 (24.0–24.0) hr"}, {"measurement": "Cavg, Mean (SD)", "setting": "PROGRESS CM, 60 mg QD", "result": "139 (85) ng/mL"}, {"measurement": "Cavg, Median (5th to 95th percentile)", "setting": "PROGRESS CM, 60 mg QD", "result": "120 (21.9–908) ng/mL"}, {"measurement": "Ctrough, Mean (SD)", "setting": "PROGRESS CM, 60 mg QD", "result": "18.8 (24) ng/mL"}]}
